# Measured values reported in ChEMBL document CHEMBL2321840, “Synthesis and structure-activity relationships of indazole arylsulfonamides as allosteric CC-chemokine receptor 4 (CCR4) antagonists” (J Med Chem, 2013).
# Key:
# in vivo [1] = conditions: CD, rat, iv, 1 mg/kg
# [2] = Kinetic solubility of the compound by chemiluminescent nitrogen detection assay; assay type: physicochemical; conditions: read-out: Kinetic_solubility
# [3] = Plasma protein binding in human by equilibrium dialysis technique; assay type: ADME, cell-free; conditions: read-out: PPB (converted)
# Procedure, shortened: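 Rapid equilibrium dialysis in CD rat, beagle dog or human plasma, with compound at a nominal 1 μg/mL; n = 3.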
# [4] = Lipophilicity, log D of the compound by chromatographic analysis; assay type: physicochemical
# Procedure, shortened: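 Chromatographic log D measured at pH 7.4.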
# Canis familiaris [5] = test: (§1) Volume of distribution at steady state in Beagle dog at 0.5 mg/kg, iv; assay type: ADME, organism-based, Canis lupus familiaris; design: dose 0.5 mg/kg, route intravenous; conditions: in vivo
# [6] = Oral bioavailability in CD rat at 1 mg/kg; assay type: ADME, organism-based; conditions: in vivo
# Procedure, shortened: (§2)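 CD rat pharmacokinetics, with compounds given as solutions in DMSO–PEG200–H₂O (5:45:50); one analogue used a 10:40:50 ratio.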
# [7] = target: T1, C-C chemokine receptor type 4 (Homo sapiens, UniProt P51679); test: Antagonist activity at human recombinant CCR4 receptor expressed in CHO cell membranes by [35S]GTPgammaS binding assay; assay type: functional
# T1 sequence (P51679 whole entry): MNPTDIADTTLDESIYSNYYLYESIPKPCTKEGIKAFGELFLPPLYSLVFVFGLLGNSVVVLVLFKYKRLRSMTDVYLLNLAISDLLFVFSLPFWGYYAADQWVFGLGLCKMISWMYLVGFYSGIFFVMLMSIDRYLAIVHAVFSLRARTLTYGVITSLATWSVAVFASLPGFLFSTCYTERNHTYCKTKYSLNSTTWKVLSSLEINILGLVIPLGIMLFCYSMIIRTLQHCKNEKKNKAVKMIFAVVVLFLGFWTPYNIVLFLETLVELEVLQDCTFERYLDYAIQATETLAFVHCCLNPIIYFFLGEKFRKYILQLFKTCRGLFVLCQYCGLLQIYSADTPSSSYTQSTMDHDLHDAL
# in vivo [8] = conditions: CD, rat, iv, 1 mg/kg; remark: listed apart in the source
# [9] = Volume of distribution at steady state in CD rat at 1 mg/kg, iv and 1 mg/kg, po; assay type: ADME, organism-based; conditions: in vivo, read-out: Vdss
# Procedure, shortened: as §2
# Canis familiaris [10] = organism: Canis familiaris; conditions: dog, in vivo, iv, 0.5 mg/kg
# [11] = target: T1, C-C chemokine receptor type 4; test: Antagonist activity at CCR4 receptor in human whole blood assessed as F-actin polymerization after 30 mins by FACS-based flow cytometric analysis; conditions: read-out: pA2 (converted)
# [12] = Equilibrium solubility of the compound in fasted-state simulated intestinal fluid at pH 6.5 after 24 hrs by HPLC analysis; assay type: physicochemical
# Procedure, shortened: (§3)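 Solid compound was equilibrated 24 h in the stated medium: water, SGF pH 1.6, FeSSIF pH 6.5, FaSSIF pH 6.5 or saline. Dissolved compound was quantified by HPLC.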
# [13] = Equilibrium solubility of the compound in fed-state simulated intestinal fluid at pH 6.5 after 24 hrs by HPLC analysis; assay type: physicochemical
# Procedure, shortened: as §3
# [14] = Equilibrium solubility of the compound in simulated gastric fluid at pH 1.6 after 24 hrs by HPLC analysis; assay type: physicochemical
# Procedure, shortened: as §3
# [15] = Equilibrium solubility of the compound in water after 24 hrs by HPLC analysis; assay type: physicochemical
# Procedure, shortened: as §3
# in vivo [16] = conditions: beagle, dog, iv, 0.5 mg/kg
# in vivo [17] = conditions: beagle, dog, iv, 0.5 mg/kg; remark: listed apart in the source
# [18] = Oral bioavailability in Beagle dog at 1 mg/kg; assay type: ADME, organism-based, Canis lupus familiaris; conditions: in vivo
# [19] = as §1; assay type: ADME, organism-based, Canis lupus familiaris; design: dose 0.5 mg/kg, route intravenous; conditions: beagle, in vivo, read-out: Vdss
half-life (in vivo [1]),solubility kinetic [2],fraction unbound [3],chromatographic logD [4],Vdss (Canis familiaris [5]),bioavailability [6],IC50 [7],clearance (in vivo [8]),Vd [9],t1/2 (Canis familiaris [10]),Kb [11],solubility thermodynamic at 24 h [12],solubility thermodynamic at 24 h [13],solubility thermodynamic at 24 h [14],solubility thermodynamic at 24 h [15],half-life (in vivo [16]),clearance (in vivo [17]),bioavailability [18],Vd [19],Compound
3 h,≥ 220 µg/mL,0.078,3.3,11 L/kg,< 1%,15.8 nM,29 mL/min/kg,2.6 L/kg,0.95 h,126 nM,,,,,,,,,COc1cccc2c1c(NS(=O)(=O)c1ccc(Cl)s1)nn2Cc1cccc(CNC(=O)[C@@H]2CCCCN2)c1
1.8 h,≥ 198 µg/mL,,4.2,,90%,15.8 nM,19 mL/min/kg,1.5 L/kg,,631 nM,36 µg/mL,33 µg/mL,1 µg/mL,32 µg/mL,,,,,COc1cc(F)cc2c1c(NS(=O)(=O)c1ccc(Cl)s1)nn2Cc1cccc(CNC(=O)C(C)(C)O)c1
1.2 h,≥ 212 µg/mL,0.018,3.9,,32%,15.8 nM,18 mL/min/kg,0.78 L/kg,,79.4 nM,,,,,2.6 h,41 mL/min/kg,39%,3 L/kg,COc1cccc2c1c(NS(=O)(=O)c1ccc(Cl)s1)nn2Cc1cccc(CNC(=O)[C@@H]2COCCN2)c1
0.8 h,191 µg/mL,0.054,3.1,,19%,15.8 nM,17 mL/min/kg,0.79 L/kg,,200 nM,,,,,5.9 h,17 mL/min/kg,81%,6 L/kg,CN[C@H](C)C(=O)NCc1cccc(Cn2nc(NS(=O)(=O)c3ccc(Cl)s3)c3c(OC)cccc32)c1
